Our source for the EC90 and IC50 values is ChEMBL document CHEMBL1148625, “3-(1,1-dioxo-2H-(1,2,4)-benzothiadiazin-3-yl)-4-hydroxy-2(1H)-quinolinones, potent inhibitors of hepatitis C virus RNA-dependent RNA polymerase” (J Med Chem, 2006).

Where only a bound is given, the exact number is not on record here.

As usually defined, the EC90 is the point of the concentration-response curve where the effect stands at 90%. By IC50 is commonly meant the concentration needed to halve the response being measured. A higher IC50 goes with weaker potency.

Assay [1] has as its target RNA-directed RNA polymerase (Hepacivirus hominis) (UniProt O39930). The assay can be described thus: Inhibition of HCV RNA replication in Huh7 cells. The assay is classed as functional, cell-based. The note with it: Huh-7. The gist of the method: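 Huh-7 subgenomic replicon cells were seeded at 3 × 10³/well in DMEM with 10% FCS, 1% NEAA and 1 mg/mL G418, and allowed 4 h to attach. Eleven 2.5-fold DMSO dilutions were added (final 10,000 to 1.0 nM) and cells incubated 40 h. Neo RNA was measured by TaqMan RT-PCR, normalised to cyclophilin against DMSO controls; n = 8 wells per dilution.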

The target of assay [2] is RNA-directed RNA polymerase (Hepacivirus hominis, UniProt O39930). The assay is described as follows: Inhibitory activity against HCV delta 21 NS5B RNA polymerase by SPA assay. On the set-up: species or system Hepatitis C virus subtype 1b.
Chain of RNA-directed RNA polymerase (O39930 whole entry): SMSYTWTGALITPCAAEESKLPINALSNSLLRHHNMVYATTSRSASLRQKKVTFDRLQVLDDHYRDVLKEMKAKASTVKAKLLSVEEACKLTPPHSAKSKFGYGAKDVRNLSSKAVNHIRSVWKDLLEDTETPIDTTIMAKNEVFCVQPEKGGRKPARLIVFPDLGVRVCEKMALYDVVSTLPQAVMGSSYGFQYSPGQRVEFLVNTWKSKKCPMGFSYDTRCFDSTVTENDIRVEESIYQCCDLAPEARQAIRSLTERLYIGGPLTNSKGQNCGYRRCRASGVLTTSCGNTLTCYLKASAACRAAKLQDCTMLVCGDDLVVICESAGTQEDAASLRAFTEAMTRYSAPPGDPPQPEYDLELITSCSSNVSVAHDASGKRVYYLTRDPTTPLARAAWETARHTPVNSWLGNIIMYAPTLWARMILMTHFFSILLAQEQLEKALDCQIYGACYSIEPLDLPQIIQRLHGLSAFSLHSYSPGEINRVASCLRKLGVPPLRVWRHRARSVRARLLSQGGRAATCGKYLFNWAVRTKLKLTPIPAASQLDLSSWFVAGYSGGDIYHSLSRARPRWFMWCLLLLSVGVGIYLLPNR

Chain of RNA-directed RNA polymerase (Hepacivirus hominis) (O39930 1-591): as the sequence (O39930 whole entry) above

In assay [1], `CCCCn1c(=O)c(C2=NS(=O)(=O)c3ccccc3N2)c(O)c2ccccc21` gave an EC90 of 3760 nM. The IC50 in assay [2] is 200 nM.
Turning to `CC(C)CCn1c(=O)c(C2=NS(=O)(=O)c3ccccc3N2)c(O)c2cc(N)ccc21`, in assay [1], it took 1200 nM to reach the 90% level (EC90).
In turn, `Nc1ccc2c(c1)c(O)c(C1=NS(=O)(=O)c3ccccc3N1)c(=O)n2CCC1CC1` had an EC90 in assay [1] of 593 nM. In assay [2], this compound came in with a 50% inhibitory concentration (IC50) of 32 nM.
`CCOC(=O)CNc1ccc2c(c1)c(O)c(C1=NS(=O)(=O)c3ccccc3N1)c(=O)n2CCC(C)C`: in assay [1], the 90% effect level (EC90) was put at 998 nM.
In assay [1], `CC(C)CCn1c(=O)c(C2=NS(=O)(=O)c3ccccc3N2)c(O)c2cc(OCC(N)=O)ccc21` gave an EC90 of 2410 nM.
Same read-out and setting: to `CC(C)CCn1c(=O)c(C2=NS(=O)(=O)c3ccccc3N2)c(O)c2cc(OCC#N)ccc21` belongs 1610 nM.
Regarding `CC(C)(C)CCn1c(=O)c(C2=NS(=O)(=O)c3ccccc3N2)c(O)c2cc(NCCO)ccc21`, the 90% effect concentration (EC90) in assay [1] was determined as 1440 nM. This compound yielded an IC50 in assay [2] of 48 nM.
Compound `O=c1c(C2=NS(=O)(=O)c3ccccc3N2)c(O)c2ccccc2n1CC1CCC1` displayed a concentration for an effect of 90% (EC90) in assay [1] of 1190 nM.
As to `CC(C)CCn1c(=O)c(C2=NS(=O)(=O)c3ccccc3N2C)c(O)c2ccccc21`, the concentration for half-maximal inhibition (IC50) in assay [2] is > 2430 nM.
On the same count and under the same terms, the same measure for `O=c1c(C2=Nc3ccccc3S(=O)(=O)N2)c(O)c2ccccc2n1CC1CCC1`: 49 nM; for `CC(C)CCn1c(=O)c(C2=NS(=O)(=O)c3ccccc3N2)c(O)c2c(O)cccc21`: 47 nM; for `CC(C)CCn1c(=O)c(C2=NS(=O)(=O)c3ccccc3N2)c(O)c2cc(OCCCC#N)ccc21`: 4330 nM.
In the case of `CC(C)CCn1c(=O)c(C2=NS(=O)(=O)c3ccccc3N2)c(O)c2cc(NC(=O)c3ccccc3)ccc21`, in assay [2], half-maximal inhibition (IC50) required 4230 nM.
Take `CC(C)CCn1c(=O)c(C2=Nc3ccccc3S(=O)(=O)N2)c(O)c2cc(OCc3ccccc3)ccc21`: in assay [2], the IC50 stood at 3950 nM.
`CCCn1c(=O)c(C2=Nc3ccccc3S(=O)(=O)N2)c(O)c2ccccc21` came in with a 50% inhibitory concentration (IC50) in assay [2] of 1550 nM.
Same read-out and setting: to `N#CCCCCn1c(=O)c(C2=Nc3ccccc3S(=O)(=O)N2)c(O)c2ccccc21` belongs 750 nM.
Regarding `O=c1c(C2=NS(=O)(=O)c3ccccc3N2)c(O)c2ccccc2n1Cc1cccnc1`, in assay [2], the IC50 was 316 nM.
In turn, `O=c1c(C2=NS(=O)(=O)c3ccccc3N2)c(O)c2ccccc2n1-c1ccccc1` displayed an EC90 in assay [1] of 1870 nM. That is a single-digit micromolar value.
`CC1CC1Cn1c(=O)c(C2=Nc3ccccc3S(=O)(=O)N2)c(O)c2ccccc21` (configuration not stated) showed an IC50 in assay [2] of 41 nM.
`CC(=O)Nc1ccc2c(c1)c(O)c(C1=NS(=O)(=O)c3ccccc3N1)c(=O)n2CCC(C)C`: the IC50 in assay [2] is > 10000 nM.
As to `O=c1c(C2=NS(=O)(=O)c3ccccc3N2)c(O)c2ccccc2n1CCN1CCCC1`, the IC50 in assay [2] was > 10000 nM.
`CC(CCn1c(=O)c(C2=NS(=O)(=O)c3ccccc3N2)c(O)c2ccccc21)C(F)(F)F` (configuration not stated) had an IC50 in assay [2] of 44 nM.
On the same count and under the same terms, to `CC(C)(C)c1ccc(Cn2c(=O)c(C3=NS(=O)(=O)c4ccccc4N3)c(O)c3ccccc32)cc1` belongs > 10000 nM.
As for `CCn1c(=O)c(C2=Nc3ccccc3S(=O)(=O)N2)c(O)c2ccccc21`, the IC50 in assay [2] came out at 2220 nM.
Same read-out and setting: to `O=c1c(C2=Nc3ccccc3S(=O)(=O)N2)c(O)c2ccccc2n1Cc1cccc([N+](=O)[O-])c1` belongs 81 nM; to `O=c1c(C2=Nc3ccccc3S(=O)(=O)N2)c(O)c2ccccc2n1Cc1ccc([N+](=O)[O-])cc1`, 2440 nM.
In the case of `CC(C)CCn1c(=O)c(C2=Nc3ccccc3S(=O)(=O)N2)c(O)c2cc(OCC#N)ccc21`, half-maximal inhibition in assay [2] (IC50) required 34 nM.
Same read-out and setting: to `C=CCCn1c(=O)c(C2=NS(=O)(=O)c3ccccc3N2)c(O)c2ccccc21` belongs 90 nM; to `CC(C)CCn1c(=O)c(C2=Nc3ccccc3S(=O)(=O)N2)c(O)c2cc(NC(=O)CN(C)C)ccc21`, 5810 nM.
Compound `CC(C)CCn1c(=O)c(C2=Nc3ccccc3S(=O)(=O)N2)c(O)c2c(Br)cccc21` came in with an IC50 in assay [2] of 105 nM.
Still for that read-out and setting: the same measure for `O=c1c(C2=Nc3ccccc3S(=O)(=O)N2)c(O)c2ccccc2n1CC1CCCCC1`: 367 nM.
The same measure, in the same setting: to `COC(C)CCn1c(=O)c(C2=NS(=O)(=O)c3ccccc3N2)c(O)c2ccccc21` (configuration not stated) belongs 82 nM.
In turn, `CC(C)CCn1c(=O)c(C2=NS(=O)(=O)c3ccccc3N2)c(O)c2cc(NCC(=O)O)ccc21` yielded an EC90 in assay [1] of 9610 nM.
Consider `O=c1c(C2=NS(=O)(=O)c3ccccc3N2)c(O)c2ccccc2n1Cc1ccoc1`, for which, in assay [1], the EC90 was 2530 nM. Inhibition in assay [2] was half-maximal at 27 nM (IC50).
In turn, `CC(C)CCn1c(=O)c(C2=NS(=O)(=O)c3ccccc3N2)c(O)c2cc(F)ccc21` showed an EC90 in assay [1] of 4950 nM.
In assay [2], `CC(C)CCn1c(=O)c(C2=Nc3ccccc3S(=O)(=O)N2)c(O)c2cc(OCC(N)=O)ccc21` gave an IC50 of 24 nM.
With `O=c1c(C2=NS(=O)(=O)c3ccccc3N2)c(O)c2ccccc2n1CC1CCOC1` (configuration not stated), the IC50 in assay [2] worked out at 484 nM.
As to `CC(C)(C)C(=O)Cn1c(=O)c(C2=NS(=O)(=O)c3ccccc3N2)c(O)c2cc(F)ccc21`, the IC50 in assay [2] is 696 nM.
As to `COCCOc1ccc2c(c1)c(O)c(C1=NS(=O)(=O)c3ccccc3N1)c(=O)n2CCC(C)C`, the IC50 in assay [2] stood at 1740 nM.
Same read-out and setting: to `CC(C)CCn1c(=O)c(C2=NS(=O)(=O)c3ccccc3N2)c(O)c2c(Cl)cccc21` belongs 33 nM; to `CN(C)CCn1c(=O)c(C2=Nc3ccccc3S(=O)(=O)N2)c(O)c2ccccc21`, > 10000 nM; to `Cn1c(=O)c(C2=NS(=O)(=O)c3ccccc3N2)c(O)c2ccccc21`, 5590 nM.
Consider `CC(C)CCn1c(=O)c(C2=Nc3ccccc3S(=O)(=O)N2)c(O)c2ccc(Cl)cc21`, for which the half-maximal inhibitory concentration (IC50) in assay [2] was > 10000 nM.
Still for that read-out and setting: the same measure for `O=c1c(C2=NS(=O)(=O)c3ccccc3N2)c(O)c2ccccc2n1CCc1ccccc1`: > 10000 nM.
The same measure, in the same setting: to `CSCCn1c(=O)c(C2=NS(=O)(=O)c3ccccc3N2)c(O)c2ccccc21` belongs 53 nM.
In the case of `CC(C)CCn1c(=O)c(C2=NS(=O)(=O)c3ccccc3N2)c(O)c2c(F)cccc21`, in assay [1], it took 2070 nM to reach the 90% level (EC90).
On to `O=c1[nH]c(-c2c(O)c3cc(F)ccc3n(CCC3CC3)c2=O)nc2ccccc12`, for which, in assay [2], the IC50 was > 10000 nM.
On to `CC(C)CCn1c(=O)c(C2=NS(=O)(=O)c3ccccc3N2)c(O)c2cc(NC(=O)CC(C)C)ccc21`, for which, in assay [2], the IC50 came out at 6500 nM.
For `CC(C)CCn1c(=O)c(C2=NS(=O)(=O)c3ccccc3N2)c(O)c2cc(Cl)ccc21`, the 90% effect level in assay [1] (EC90) was put at 3830 nM. Moreover, in assay [2], the IC50 turned out to be 43 nM.
`O=c1c(C2=Nc3ccccc3S(=O)(=O)N2)c(O)c2ccccc2n1Cc1ccccc1[N+](=O)[O-]`: the IC50 in assay [2] was > 10000 nM.
Same read-out and setting: the same measure for `CN(C)C(=O)Cn1c(=O)c(C2=Nc3ccccc3S(=O)(=O)N2)c(O)c2cc(F)ccc21`: > 10000 nM; for `CC(C)CCn1c(=O)c(C2=Nc3ccccc3S(=O)(=O)N2)c(O)c2cc(NC(=O)C3CCCC3)ccc21`: 973 nM.
Still for that read-out and setting: to `CC(C)CCn1c(=O)c(C2=Nc3ccccc3S(=O)(=O)N2)c(O)c2ccc([N+](=O)[O-])cc21` belongs > 10000 nM; to `CC(C)CCn1c(=O)c(C2=Nc3ccccc3S(=O)(=O)N2)c(O)c2cc(F)ccc21`, 20 nM.
As to `CC(C)CCn1c(=O)c(C2=Nc3ccccc3S(=O)(=O)N2)c(O)c2cccc([N+](=O)[O-])c21`, the IC50 in assay [2] was > 10000 nM.
On the same count and under the same terms, to `CC(C)CCn1c(=O)n(C2=Nc3ccccc3S(=O)(=O)N2)c(=O)c2ccccc21` belongs 9940 nM.
On the same count and under the same terms, to `CC(C)CCn1c(=O)c(C2=Nc3ccccc3S(=O)(=O)N2)c(O)c2c(F)cccc21` belongs 340 nM.
